Data reported in ChEMBL document CHEMBL4152234, “Aminobenzothiazole derivatives stabilize the thermolabile p53 cancer mutant Y220C and show anticancer activity in p53-Y220C cell lines” (Eur J Med Chem, 2018).
The source made the active and inactive calls. The calls are words filed in the database; no cut-off is given here.

Key:
Type in all cases: cell-based
[1] = test system: Cellular tumor antigen p53 (Homo sapiens), P04637 [Y220C]; experiment: Activation of p53 Y220C mutant in human NUGC3 cells assessed as change in ATR mRNA level at 60 uM after 18 hrs by RT-PCR method relative to control
Outline: (§1)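 p53 signalling qPCR array covering 84 genes. Cells were exposed for 18 h, with 0.5% DMSO in both compound and control samples. Total RNA was extracted and purified. Fold-changes were calculated by ΔΔCt using β2-microglobulin (B2M) as the housekeeping gene. Two independent biological replicates were run per cell line.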

[2] = test system: Cellular tumor antigen p53 (Homo sapiens), P04637 [Y220C]; experiment: Activation of p53 Y220C mutant in human NUGC3 cells assessed as change in CDKN1A mRNA level at 60 uM after 18 hrs by RT-PCR method relative to control; outline: as §1
[3] = test system: Cellular tumor antigen p53 (Homo sapiens), P04637 [Y220C]; experiment: Activation of p53 Y220C mutant in human NUGC3 cells assessed as change in RB1 mRNA level at 60 uM after 18 hrs by RT-PCR method relative to control
Outline: (§2)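 p53 signalling qPCR array covering 84 p53 pathway genes. Cells were exposed for 18 h, and compound and control wells both held 0.5% DMSO. Total RNA was extracted and purified. Fold-changes were calculated by the ΔΔCt method against the untreated sample, with β2-microglobulin (B2M) as the housekeeping gene. Each cell line was run in two independent biological replicates.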

[4] = test system: Cellular tumor antigen p53 (Homo sapiens), P04637 [Y220C]; experiment: Activation of p53 Y220C mutant in human NUGC3 cells assessed as change in MDM4 mRNA level at 60 uM after 18 hrs by RT-PCR method relative to control; outline: as §2
[5] = test system: Cellular tumor antigen p53 (Homo sapiens), P04637 [Y220C]; experiment: Activation of p53 Y220C mutant in human NUGC3 cells assessed as change in BCL2 mRNA level at 60 uM after 18 hrs by RT-PCR method relative to control; outline: as §1
[6] = test system: Cellular tumor antigen p53 (Homo sapiens), P04637 [Y220C]; experiment: Activation of p53 Y220C mutant in human NUGC3 cells assessed as change in BID mRNA level at 60 uM after 18 hrs by RT-PCR method relative to control; outline: as §1
[7] = test system: Cellular tumor antigen p53 (Homo sapiens), P04637 [Y220C]; experiment: Activation of p53 Y220C mutant in human NUGC3 cells assessed as change in WT1 mRNA level at 60 uM after 18 hrs by RT-PCR method relative to control; outline: as §2
[8] = test system: Cellular tumor antigen p53 (Homo sapiens), P04637 [Y220C]; experiment: Activation of p53 Y220C mutant in human NUGC3 cells assessed as change in BRCA2 mRNA level at 60 uM after 18 hrs by RT-PCR method relative to control; outline: as §1
[9] = test system: Cellular tumor antigen p53 (Homo sapiens), P04637 [Y220C]; experiment: Activation of p53 Y220C mutant in human NUGC3 cells assessed as change in HK2 mRNA level at 60 uM after 18 hrs by RT-PCR method relative to control; outline: as §1
[10] = biological target: T1, Cellular tumor antigen p53 (Homo sapiens, UniProt P04637); experiment: Activation of p53 in human NUGC4 cells assessed as change in CHEK1 mRNA level at 60 uM after 18 hrs by RT-PCR method relative to control; conditions: read-out: FC
Outline: (§3)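 p53 signaling qPCR array of 84 p53-pathway genes. Cells were treated in 6-well plates for 18 h with 0.5% DMSO in compound and control samples. Total RNA was extracted and fold-changes were obtained by the ΔΔCt method against untreated control, with β2-microglobulin (B2M) as housekeeping gene. Two independent biological replicates per cell line.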

[11] = biological target: T1, Cellular tumor antigen p53; experiment: Activation of p53 in human NUGC4 cells assessed as change in CHEK2 mRNA level at 60 uM after 18 hrs by RT-PCR method relative to control; conditions: read-out: FC; outline: as §3
[12] = biological target: T1, Cellular tumor antigen p53; experiment: Activation of p53 in human NUGC4 cells assessed as change in BTG2 mRNA level at 60 uM after 18 hrs by RT-PCR method relative to control; conditions: read-out: FC; outline: as §3
[13] = biological target: T1, Cellular tumor antigen p53; experiment: Activation of p53 in human NUGC4 cells assessed as change in TNFRSF10B mRNA level at 60 uM after 18 hrs by RT-PCR method relative to control; conditions: read-out: FC
[14] = biological target: T1, Cellular tumor antigen p53; experiment: Activation of p53 in human NUGC4 cells assessed as change in TP53AIP1 mRNA level at 60 uM after 18 hrs by RT-PCR method relative to control; conditions: read-out: FC
[15] = biological target: T1, Cellular tumor antigen p53; experiment: Activation of p53 in human NUGC4 cells assessed as change in CDC25A mRNA level at 60 uM after 18 hrs by RT-PCR method relative to control; conditions: read-out: FC; outline: as §3
[16] = biological target: T1, Cellular tumor antigen p53; experiment: Activation of p53 in human NUGC4 cells assessed as change in CDC25C mRNA level at 60 uM after 18 hrs by RT-PCR method relative to control; conditions: read-out: FC; outline: as §3
[17] = biological target: T1, Cellular tumor antigen p53; experiment: Activation of p53 in human NUGC4 cells assessed as change in RPRM mRNA level at 60 uM after 18 hrs by RT-PCR method relative to control; conditions: read-out: FC
[18] = biological target: T1, Cellular tumor antigen p53; experiment: Activation of p53 in human NUGC4 cells assessed as change in NFKB1 mRNA level at 60 uM after 18 hrs by RT-PCR method relative to control; conditions: read-out: FC
Outline: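 p53-signalling qPCR array (84 pathway genes): cells treated 18 h in 0.5% DMSO, with DMSO-matched controls. Total RNA was extracted and fold-change quantified by the ΔΔCt method with β2-microglobulin (B2M) as housekeeping gene, normalized to the untreated sample. Two independent biological replicates per cell line.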

[19] = biological target: T1, Cellular tumor antigen p53; experiment: Activation of p53 in human NUGC4 cells assessed as change in BCL2 mRNA level at 60 uM after 18 hrs by RT-PCR method relative to control; conditions: read-out: FC; outline: as §2
[20] = biological target: T1, Cellular tumor antigen p53; experiment: Activation of p53 in human NUGC4 cells assessed as change in BIRC5 mRNA level at 60 uM after 18 hrs by RT-PCR method relative to control; conditions: read-out: FC; outline: as §2
[21] = biological target: T1, Cellular tumor antigen p53; experiment: Activation of p53 in human NUGC4 cells assessed as change in NF1 mRNA level at 60 uM after 18 hrs by RT-PCR method relative to control; conditions: read-out: FC; outline: as §3
[22] = biological target: T1, Cellular tumor antigen p53; experiment: Activation of p53 in human NUGC4 cells assessed as change in BAI1 mRNA level at 60 uM after 18 hrs by RT-PCR method relative to control; conditions: read-out: FC; outline: as §2
[23] = biological target: T1, Cellular tumor antigen p53; experiment: Activation of p53 in human NUGC4 cells assessed as change in BRCA2 mRNA level at 60 uM after 18 hrs by RT-PCR method relative to control; conditions: read-out: FC; outline: as §3
[24] = biological target: T1, Cellular tumor antigen p53; experiment: Activation of p53 in human NUGC4 cells assessed as change in XRCC5 mRNA level at 60 uM after 18 hrs by RT-PCR method relative to control; conditions: read-out: FC
[25] = test system: Cellular tumor antigen p53 (Homo sapiens), P04637 [Y220C]; experiment: Activation of p53 Y220C mutant in human HuH7 cells assessed as increase in p21 mRNA level at 30 uM after 18 hrs by RT-PCR method
Outline: (§4)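 Real-time PCR. Cells were treated for 18 h, with 0.5% DMSO in both compound and control samples. Relative mRNA levels were quantified by the ΔΔCt method as fold-change against the untreated sample. Each sample was measured in triplicate, and data are given as mean ± SEM with an unpaired t-test.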

[26] = test system: Cellular tumor antigen p53 (Homo sapiens), P04637 [Y220C]; experiment: Activation of p53 Y220C mutant in human HuH7 cells assessed as increase in MDM2 mRNA level at 30 uM after 18 hrs by RT-PCR method; outline: as §4

Structure (SMILES): CCNC(=O)c1c(O)c(I)c(-n2cccc2)c2sc(N(CC)CC)nc12
- fold change (FC) [1]: 1
- fold change (FC) [2]: 3.1
- fold change (FC) [3]: 0.9
- fold change (FC) [4]: 1.3
- fold change (FC) [5]: 1.7
- fold change (FC) [6]: 1.2
- fold change (FC) [7]: 1.5
- fold change (FC) [8]: 0.9
- fold change (FC) [9]: 1.7
- fold induction at 60 µM [10]: 0.7
- fold induction at 60 µM [11]: 0.7
- fold induction at 60 µM [12]: 0.6
- fold induction at 60 µM [13]: 1.2
- fold induction at 60 µM [14]: 1
- fold induction at 60 µM [15]: 0.4
- fold induction at 60 µM [16]: 0.9
- fold induction at 60 µM [17]: 7.9
- fold induction at 60 µM [18]: 0.8
- fold induction at 60 µM [19]: 1.2
- fold induction at 60 µM [20]: 0.6
- fold induction at 60 µM [21]: 0.8
- fold induction at 60 µM [22]: 2.9
- fold induction at 60 µM [23]: 0.6
- fold induction at 60 µM [24]: 0.8
- Activity [25]: Active
- Activity [26]: Active
